Among the data in ChEMBL document CHEMBL1154419, “Pharmacodynamic effects of telavancin against methicillin-resistant and methicillin-susceptible Staphylococcus aureus strains in the presence of human albumin or serum and in an in vitro kinetic model” (Antimicrob Agents Chemother, 2007) are MIC, Activity and deltalog10CFU/ml values, retold here.

In brackets after ≈: the same amount, converted by molar mass. Activity calls are given as the source filed them. No cut-off for these calls is given here.

The test system of experiment [1] is Staphylococcus aureus. Kind of experiment: Antibacterial activity against methicillin-resistant Staphylococcus aureus ATCC 33591 after 18 to 24 hrs by macrodilution technique. Type of experiment: functional. In outline:
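Broth macrodilution per CLSI, run in triplicate on separate occasions. Twofold serial drug dilutions in broth, inoculum approx. 5 × 10⁵ CFU/ml, 37°C for 18 to 24 h. MIC taken as the lowest concentration with no visible growth.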

For experiment [2], the system named is Staphylococcus aureus. Kind of experiment: Antibacterial activity against methicillin-susceptible Staphylococcus aureus ATCC 13709 assessed as bacterial regrowth at 0.25 times MIC. In kind it is functional, organism-based. In outline:
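Static time-kill in cation-supplemented M-H broth, inoculum ~5 × 10⁵ CFU/ml, 37°C; samples at 0, 3, 6, 12 and 24 h plated on blood agar for viable counts (detection limit 5 × 10¹ CFU/ml); duplicate runs.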

Experiment [3] deals with Staphylococcus aureus. Kind of experiment: Antibacterial activity against methicillin-susceptible Staphylococcus aureus ATCC 13709 assessed as bacterial killing at 50 times MIC after 24 hrs in presence of human albumin. Type of experiment: functional, organism-based.
Experiment [4] deals with Staphylococcus aureus. Kind of experiment: Antibacterial activity against methicillin-resistant Staphylococcus aureus ATCC 33591 assessed as bacterial regrowth at 0.5 times MIC after 24 hrs in presence of human albumin. Type of experiment: functional, organism-based. In outline: (§1)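 Static time-kill in M-H broth, in M-H broth with 40 g/liter fatty-acid-free purified human albumin, or in M-H broth with inactivated 50% human serum. Inoculum approx. 5 × 10⁵ CFU/ml, drug at 0.5, 1, 2.5, 5, 10, 25 and 50× MIC, 37°C. Samples at 0, 3, 6, 12 and 24 h plated on blood agar, counted after 24 h. Detection limit 5 × 10¹ CFU/ml. Run in duplicate.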

Experiment [5] deals with Staphylococcus aureus. As to the kind of experiment: Antibacterial activity against methicillin-resistant Staphylococcus aureus ATCC 33591 assessed as bacterial killing at 0.5 to 50 times MIC after 24 hrs in presence of 50% human serum. Type of experiment: functional, organism-based. The essentials:
as §1

Experiment [6] relates to Staphylococcus aureus. As to the kind of experiment: Antibacterial activity against methicillin-susceptible Staphylococcus aureus ATCC 13709 assessed as bacterial killing at 10 times MIC after 6 hrs in PBS-nutrient depleted medium. In kind it is functional, organism-based.
Experiment [7] can be described thus: Ratio of AUC in in vitro kinetic model containing Mueller-Hinton broth and methicillin-susceptible Staphylococcus aureus ATCC 13709 to MIC for methicillin-susceptible Staphylococcus aureus ATCC 13709 in bacterial regrowth stage. Type of experiment: functional.
The subject of experiment [8] is Staphylococcus aureus. Kind of experiment: Antibacterial activity against methicillin-susceptible Staphylococcus aureus ATCC 13709 assessed as change in bacterial burden at 1 mg/liter after 8 hrs. In kind it is functional.
In experiment [9] the test system is Staphylococcus aureus. Kind of experiment: Antibacterial activity against methicillin-resistant Staphylococcus aureus ATCC 33591 assessed as change in bacterial burden at 10 mg/liter after 4 hrs. Type of experiment: functional. In outline:
(§2)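 In vitro kinetic model: spinner flask with 0.45-μm filter and prefilter, stirred, M-H broth at 37°C, starting inoculum approx. 5 × 10⁵ CFU/ml. Single initial drug dose of 1.0 to 40 mg/liter, with flow set to give a half-life of approx. 8 h. Viable counts at 0, 2, 4, 6, 8, 12 and 24 h. Duplicate runs per strain and concentration.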

The test system of experiment [10] is Staphylococcus aureus. Kind of experiment: Antibacterial activity against methicillin-resistant Staphylococcus aureus ATCC 33591 assessed as change in bacterial burden at 5 mg/liter after 12 hrs. Type of experiment: functional. The essentials:
as §2

Experiment [11] deals with Staphylococcus aureus. Kind of experiment: Antibacterial activity against methicillin-resistant Staphylococcus aureus ATCC 33591 assessed as change in bacterial burden at 2.5 mg/liter after 24 hrs. In kind it is functional. In outline:
as §2

Experiment [12] has as its system Staphylococcus aureus. Kind of experiment: Antibacterial activity against methicillin-susceptible Staphylococcus aureus ATCC 13709 assessed as change in bacterial burden at 2.5 mg/liter after 12 hrs. Type of experiment: functional.
Experiment [13] relates to Staphylococcus aureus. Kind of experiment: Antibacterial activity against methicillin-resistant Staphylococcus aureus ATCC 33591 assessed as change in bacterial burden at 40 mg/liter after 4 hrs. Type of experiment: functional. The essentials: as §2
Experiment [14] concerns Staphylococcus aureus. Kind of experiment: Antibacterial activity against methicillin-susceptible Staphylococcus aureus ATCC 13709 assessed as change in bacterial burden at 40 mg/liter after 12 hrs. Type of experiment: functional. The essentials: as §2
Experiment [15] relates to Staphylococcus aureus. Kind of experiment: Antibacterial activity against methicillin-susceptible Staphylococcus aureus ATCC 13709 assessed as change in bacterial burden at 20 mg/liter after 12 hrs. In kind it is functional.

In general, MIC refers to the lowest concentration found to suppress growth. In experiment [1], `CCCCCCCCCCNCCN[C@@]1(C)C[C@H](O[C@H]2[C@H](Oc3c4cc5cc3Oc3ccc(cc3Cl)[C@@H](O)[C@@H](NC(=O)[C@@H](CC(C)C)NC)C(=O)N[C@@H](CC(N)=O)C(=O)N[C@H]5C(=O)N[C@H]3C(=O)N[C@H](C(=O)N[C@H](C(=O)O)c5cc(O)c(CNCP(=O)(O)O)c(O)c5-c5cc3ccc5O)[C@H](O)c3ccc(c(Cl)c3)O4)O[C@H](CO)[C@@H](O)[C@@H]2O)O[C@@H](C)[C@H]1O` [TELAVANCIN] displayed an MIC of 1 µg/mL (≈ 0.57 µM). The result in experiment [2], in [3], in [4], in experiment [5] and in [6] was Active. Moreover, in [7], the result was inactive. Further, the deltalog10CFU/ml is -2.6 in experiment [8]; -2.2 in [9]; -4.2 in experiment [10]; -3.6 in [11]; -4.7 in experiment [12]; -2.7 in experiment [13]. Also, the deltalog10CFU/ml was -4.7 in experiment [14] and -4.6 in experiment [15].
